According to ChEMBL document CHEMBL1148626, “Synthesis and biological evaluation of novel, peripherally selective chromanyl imidazolethione-based inhibitors of dopamine beta-hydroxylase” (2006):
Activity calls are given as the source filed them. No cut-off for these calls is given here.

Columns and labels:
[1] = target: T1, Dopamine beta-hydroxylase (Homo sapiens) (UniProt P09172); assay: Effect on DBH activity in presence of dopamine by measuring Noradrenaline level; format: functional; design: concentration or dose not given beside the values
T1 sequence (whole entry): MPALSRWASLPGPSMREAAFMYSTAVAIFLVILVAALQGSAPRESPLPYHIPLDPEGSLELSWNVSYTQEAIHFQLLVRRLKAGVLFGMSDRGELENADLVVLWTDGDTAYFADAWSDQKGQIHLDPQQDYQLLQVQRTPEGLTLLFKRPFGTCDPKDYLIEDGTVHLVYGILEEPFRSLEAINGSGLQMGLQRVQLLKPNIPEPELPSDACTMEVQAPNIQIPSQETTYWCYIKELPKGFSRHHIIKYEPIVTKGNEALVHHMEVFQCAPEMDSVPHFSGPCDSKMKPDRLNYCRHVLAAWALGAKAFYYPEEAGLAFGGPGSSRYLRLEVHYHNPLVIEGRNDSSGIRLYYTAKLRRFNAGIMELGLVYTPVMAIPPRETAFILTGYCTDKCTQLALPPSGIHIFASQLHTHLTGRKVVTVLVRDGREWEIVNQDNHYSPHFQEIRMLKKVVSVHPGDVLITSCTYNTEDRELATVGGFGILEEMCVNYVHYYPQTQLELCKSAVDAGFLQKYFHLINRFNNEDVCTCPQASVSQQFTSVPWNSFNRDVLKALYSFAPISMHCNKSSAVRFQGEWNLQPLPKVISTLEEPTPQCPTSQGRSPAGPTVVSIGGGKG
Method in brief: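 Inhibitor at 5 µM in 200 mM sodium acetate pH 5.0 containing N-ethylmaleimide, CuSO4, catalase, pargyline, fumarate and 20 mM ascorbate. Preincubated 20 min at 37 °C, then dopamine added as substrate and reacted 45 min at 37 °C. Stopped with perchloric acid and filtered. Noradrenaline formed quantified by HPLC-ECD (0.75 V). Residual activity given as % of control, mean ± SEM of three experiments.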

Rattus norvegicus [2] = assay: Decrease in noradrenaline tissue levels in rat at 100 mg/kg, po after 9 hrs; format: functional, organism-based; design: dose 100 mg/kg; conditions: Wistar
Method in brief: (§1)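 Male Wistar rats dosed orally by gavage at 100 mg/kg, with water as vehicle. Killed by decapitation 9 h postdose. Frontal and parietal cortex, left atrium and left ventricle taken, extracted in 0.2 M perchloric acid (12 h, 4 °C, dark) and filtered. Noradrenaline by HPLC-electrochemical detection, as % of control without inhibitor. Mean ± SEM, four animals per group.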

Mus musculus [3] = assay: Time for maximum effect for noradrenaline tissue reduction at 100 mg/kg, po; format: functional, organism-based; design: dose 100 mg/kg; conditions: NMR1
Method in brief: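 Mice given 100 mg/kg orally in water by gavage. Heart taken 6, 9, 18 and 24 h postdose and extracted in 0.2 M perchloric acid. Noradrenaline measured by HPLC with electrochemical detection, as % of control without inhibitor. Mean ± SEM, four animals per group. Time of maximum effect taken from the time course.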

Mus musculus [4] = species: Mus musculus; assay: Effect on noradrenaline levels in mouse left ventricle after 9 hrs; format: functional, organism-based; conditions: NMR1, Heart left ventricle
Method in brief: (§2)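 Male NMRI mice given test compound or vehicle (water) orally by gavage at a range of doses. At 9 h postdose, decapitation. Tissue (left ventricle or brain parietal cortex) weighed, held in 0.2 M perchloric acid 12 h at 4 °C in the dark, then filtered by centrifugation. Noradrenaline measured by HPLC with electrochemical detection. Value given as % of vehicle control.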

Mus musculus [5] = species: Mus musculus; assay: Decrease in noradrenaline tissue levels in mouse brain parietal cortex after 9 hrs; format: functional, organism-based; conditions: NMR1; method in brief: as §2
Rattus norvegicus [6] = species: Rattus norvegicus; assay: Decrease in noradrenaline tissue levels in rat brain parietal and frontal cortex; format: functional, organism-based; conditions: Wistar, Cerebral cortex; method in brief: as §1
Mus musculus [7] = assay: Effect on recovery of noradrenaline levels in mice at 100 mg/kg after 24 hrs; format: functional
Method in brief: (§3)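 Male NMRI mice housed 10 per cage on a 12 h light/dark cycle at 22 °C. Compound given at 100 mg/kg by oral gavage in water vehicle. Animals decapitated at set times postdose; heart tissue held in 0.2 M perchloric acid for 12 h at 4 °C in the dark, then filtered. NA measured by HPLC with electrochemical detection. Expressed as % of vehicle control, mean ± SEM, n=4 per group.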

Mus musculus [8] = assay: Decrease in noradrenaline tissue levels in mice heart at 100 mg/kg, po after 18 hrs; format: functional, organism-based; design: dose 100 mg/kg; conditions: NMR1; method in brief: as §3

SMILES: CNCCc1c[nH]c(=S)n1[C@H]1COc2c(F)cc(F)cc2C1
- Activity [1]: 2.6%

SMILES: Oc1ccc2c(c1)C[C@@H](n1c(CCNCc3ccccc3)cnc1S)CO2
- Activity [1]: 4.5%

SMILES: NCCc1cnc(S)n1[C@H]1COc2c(cc(F)c(F)c2F)C1
- Activity [1]: 8.2%

SMILES: NCCc1cnc(S)n1[C@H]1COc2cc(F)c(F)cc2C1
- Activity [1]: 9.4%

SMILES: NCCc1cnc(S)n1[C@H]1COc2c(O)cccc2C1
- Activity [1]: 125%

SMILES: COc1cc(Cl)c2c(c1)C[C@@H](n1c(CCN)cnc1S)CO2
- Activity [1]: 94%

SMILES: Cl.NCc1c[nH]c(=S)n1[C@H]1CCc2c(F)cc(F)cc2C1 [NEPICASTAT HYDROCHLORIDE]
- Activity (Rattus norvegicus [2]): Active
- Tmax (Mus musculus [3]): 9 h
- Activity (Mus musculus [4]): Dose-dependent effect
- Activity (Mus musculus [5]): Dose-dependent effect
- Activity (Rattus norvegicus [6]): Active
- Activity [1]: 0%
- Activity (Mus musculus [7]): 50%
- Activity (Mus musculus [8]): Active

SMILES: CNCCc1cnc(S)n1[C@H]1COc2ccc(O)cc2C1
- Activity [1]: 15.5%

SMILES: NCCc1cnc(S)n1[C@@H]1COc2c(F)cc(F)cc2C1
- Activity [1]: 50.2%

SMILES: COc1ccc2c(c1)C[C@@H](n1c(CCN)cnc1S)CO2
- Activity [1]: 54.5%

SMILES: COc1cc(Cl)cc2c1OC[C@H](n1c(CCN)cnc1S)C2
- Activity [1]: 36.7%

SMILES: COc1cccc2c1OC[C@H](n1c(CCN)cnc1S)C2
- Activity [1]: 6.9%

SMILES: NCCc1cnc(S)n1C1CSc2ccc(O)cc2C1 (stereo unspecified)
- Activity [1]: 27.3%

SMILES: NCc1cnc(S)n1[C@H]1COc2ccc(O)cc2C1
- Activity [1]: 17.8%

SMILES: Cl.NCCc1cnc(S)n1[C@H]1COc2c(F)cc(F)cc2C1
- Activity (Rattus norvegicus [2]): Active
- Tmax (Mus musculus [3]): 9 h
- Activity (Mus musculus [4]): Dose-dependent effect
- Activity (Mus musculus [5]): inactive
- Activity (Rattus norvegicus [6]): inactive
- Activity [1]: 3.3%
- Activity (Mus musculus [7]): 50%
- Activity (Mus musculus [8]): Active

SMILES: NCCc1cnc(S)n1[C@H]1COc2ccc([N+](=O)[O-])cc2C1
- Activity [1]: 94.8%

SMILES: COc1ccc2c(c1)CC(n1c(CCN)cnc1S)CS2 (stereo unspecified)
- Activity [1]: 99.4%

SMILES: NCCc1cnc(S)n1[C@H]1COc2ccc(O)cc2C1
- Activity [1]: 0%

SMILES: NCCc1cnc(S)n1[C@H]1COc2c(F)cccc2C1
- Activity [1]: 6.9%

SMILES: CNCCc1cnc(S)n1[C@H]1COc2ccccc2C1
- Activity [1]: 2.2%

SMILES: NCCc1cnc(S)n1[C@H]1COc2c(cccc2[N+](=O)[O-])C1
- Activity [1]: 53.2%

SMILES: NCCc1cnc(S)n1[C@H]1COc2cc(Cc3ccccc3)c(O)cc2C1
- Activity [1]: 86.1%

SMILES: NCCc1cnc(S)n1[C@H]1COc2ccc(F)cc2C1
- Activity [1]: 8%

SMILES: NCCc1cnc(S)n1[C@H]1CCc2ccccc2C1
- Activity [1]: 16.8%

SMILES: NCCc1cnc(S)n1[C@H]1CCc2c(F)cc(F)cc2C1
- Activity [1]: 1.6%
- Activity (Mus musculus [8]): Active

SMILES: COc1ccc2c(c1)C[C@@H](n1c(CCNCc3ccccc3)cnc1S)CO2
- Activity [1]: 66%

SMILES: NCCc1cnc(S)n1[C@H]1COc2ccccc2C1
- Activity [1]: 3%

SMILES: NCc1cnc(S)n1[C@H]1COc2ccccc2C1
- Activity [1]: 0%

SMILES: NCCCc1cnc(S)n1[C@H]1CCc2c(F)cc(F)cc2C1
- Activity [1]: 8.1%

SMILES: NCc1cnc(S)n1[C@H]1COc2c(F)cc(F)cc2C1
- Activity [1]: 4.1%
- Activity (Mus musculus [8]): Active
